For assay [1], the target named is T1, Acetylcholinesterase (Rattus norvegicus, UniProt P37136).
T1 sequence (P37136 whole entry): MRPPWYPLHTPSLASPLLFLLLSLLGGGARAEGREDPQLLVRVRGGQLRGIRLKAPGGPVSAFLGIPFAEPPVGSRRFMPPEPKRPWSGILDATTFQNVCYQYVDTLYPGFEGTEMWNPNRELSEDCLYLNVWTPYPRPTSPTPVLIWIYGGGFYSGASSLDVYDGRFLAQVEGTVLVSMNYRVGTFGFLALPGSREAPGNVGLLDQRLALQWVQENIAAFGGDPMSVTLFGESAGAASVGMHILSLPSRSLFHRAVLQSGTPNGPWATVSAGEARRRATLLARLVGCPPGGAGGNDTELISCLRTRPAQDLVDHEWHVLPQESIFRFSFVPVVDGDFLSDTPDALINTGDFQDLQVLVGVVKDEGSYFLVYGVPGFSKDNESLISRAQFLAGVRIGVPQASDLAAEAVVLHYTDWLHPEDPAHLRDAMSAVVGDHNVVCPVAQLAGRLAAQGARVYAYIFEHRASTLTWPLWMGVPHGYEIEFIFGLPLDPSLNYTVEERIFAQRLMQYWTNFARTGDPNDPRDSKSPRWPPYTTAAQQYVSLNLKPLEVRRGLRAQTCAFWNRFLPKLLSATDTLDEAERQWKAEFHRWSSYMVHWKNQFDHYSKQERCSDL

Assay [2] addresses T2, Amine oxidase [flavin-containing] A (Homo sapiens, UniProt P21397).
T2 sequence (P21397 whole entry): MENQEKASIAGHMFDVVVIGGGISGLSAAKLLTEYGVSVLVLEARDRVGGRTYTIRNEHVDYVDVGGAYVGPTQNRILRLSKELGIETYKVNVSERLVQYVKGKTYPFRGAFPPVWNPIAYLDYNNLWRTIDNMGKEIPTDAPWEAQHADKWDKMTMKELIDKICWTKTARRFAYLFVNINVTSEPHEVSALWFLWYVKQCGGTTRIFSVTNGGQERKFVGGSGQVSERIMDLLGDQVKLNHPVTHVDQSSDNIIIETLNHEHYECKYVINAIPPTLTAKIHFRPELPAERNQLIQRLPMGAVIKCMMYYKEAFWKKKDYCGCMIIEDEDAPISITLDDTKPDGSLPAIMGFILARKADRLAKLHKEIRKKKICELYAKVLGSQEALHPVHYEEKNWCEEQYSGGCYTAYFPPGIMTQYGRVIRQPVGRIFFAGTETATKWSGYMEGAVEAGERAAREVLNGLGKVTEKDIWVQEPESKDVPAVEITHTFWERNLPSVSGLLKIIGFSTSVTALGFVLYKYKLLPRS
Put plainly: Inhibition of recombinant human MAO-A expressed in baculovirus infected BTI insect cells using kynuramine as substrate after 30 mins by fluorescence assay.

Assay [3] in a line: Inhibition of rat serum BuChE using butyrylthiocholine chloride as substrate after 15 mins by Ellman's method. Put shortly:
(§1)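 Ellman assay. Equine serum or rat serum BuChE pre-incubated with test compound at various concentrations (DMSO <1%) in 0.1 M phosphate buffer pH 8.0 for 15 min at 37°C. DTNB (0.2%) added, absorbance read at 412 nm. Inhibition % = (1−Ai/Ac)×100. IC50 is the mean of three independent experiments, each run in triplicate.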
For orientation: In Ellman's method for cholinesterases, released thiocholine reacts with DTNB.

Assay [4] has as its target T3, Amine oxidase [flavin-containing] B (Homo sapiens, UniProt P27338).
T3 sequence (P27338 whole entry): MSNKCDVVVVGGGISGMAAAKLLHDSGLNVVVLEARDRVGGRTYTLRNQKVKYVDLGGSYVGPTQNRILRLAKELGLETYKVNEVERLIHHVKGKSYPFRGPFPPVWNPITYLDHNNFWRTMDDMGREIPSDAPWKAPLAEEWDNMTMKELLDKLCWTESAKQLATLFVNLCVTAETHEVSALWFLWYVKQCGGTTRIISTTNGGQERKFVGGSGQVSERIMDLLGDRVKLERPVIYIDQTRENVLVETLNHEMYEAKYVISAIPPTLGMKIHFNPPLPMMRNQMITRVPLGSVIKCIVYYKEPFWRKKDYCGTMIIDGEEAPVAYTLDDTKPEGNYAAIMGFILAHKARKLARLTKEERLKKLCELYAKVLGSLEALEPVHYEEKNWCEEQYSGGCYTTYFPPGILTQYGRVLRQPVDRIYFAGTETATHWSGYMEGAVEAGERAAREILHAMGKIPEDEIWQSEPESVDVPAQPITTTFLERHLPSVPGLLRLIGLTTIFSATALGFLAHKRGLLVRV
Put plainly: biochemical. Format: cell-based.

Assay [5] can be described thus: Selectivity index, ratio of IC50 for equine serum BuChE to IC50 for electric eel AChE.
Another assay is filed under the species Rattus norvegicus. Kind of assay: Selectivity index, ratio of IC50 for rat serum BuChE to IC50 for 5% rat cortex homogenate AChE.
The target of another assay is Cholinesterase (Equus caballus, UniProt P81908). Put plainly: Inhibition of equine serum BuChE using butyrylthiocholine chloride as substrate after 15 mins by Ellman's method. In a few lines:
as §1

Another assay is filed under the species Homo sapiens. Put plainly: Selectivity index, ratio of IC50 for recombinant human MAO-B to IC50 for recombinant human MAO-A.
For assay [6], the target named is Acetylcholinesterase (Electrophorus electricus, UniProt O42275). Put plainly: Inhibition of electric eel AChE using acetylthiocholine chloride as substrate after 15 mins by Ellman's method.
Acetylcholinesterase (Electrophorus electricus, UniProt O42275), sequence (O42275 whole entry): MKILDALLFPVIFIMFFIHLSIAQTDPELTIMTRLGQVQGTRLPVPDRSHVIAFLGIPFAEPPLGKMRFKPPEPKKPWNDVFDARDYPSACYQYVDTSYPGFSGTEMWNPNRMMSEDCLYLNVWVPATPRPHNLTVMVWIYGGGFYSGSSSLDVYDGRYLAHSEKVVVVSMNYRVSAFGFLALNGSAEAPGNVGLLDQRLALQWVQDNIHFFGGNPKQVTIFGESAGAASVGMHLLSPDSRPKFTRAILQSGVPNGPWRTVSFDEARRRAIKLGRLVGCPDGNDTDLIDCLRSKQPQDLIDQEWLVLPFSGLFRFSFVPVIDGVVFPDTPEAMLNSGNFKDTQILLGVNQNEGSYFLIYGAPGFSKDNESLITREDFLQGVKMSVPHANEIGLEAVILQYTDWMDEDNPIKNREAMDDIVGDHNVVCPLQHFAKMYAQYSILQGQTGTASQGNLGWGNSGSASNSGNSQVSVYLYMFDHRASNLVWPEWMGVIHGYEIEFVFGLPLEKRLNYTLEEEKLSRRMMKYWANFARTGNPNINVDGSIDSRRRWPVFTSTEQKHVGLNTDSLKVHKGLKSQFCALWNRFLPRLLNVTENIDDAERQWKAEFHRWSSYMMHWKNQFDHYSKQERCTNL

Cholinesterase, sequence (P81908 whole entry): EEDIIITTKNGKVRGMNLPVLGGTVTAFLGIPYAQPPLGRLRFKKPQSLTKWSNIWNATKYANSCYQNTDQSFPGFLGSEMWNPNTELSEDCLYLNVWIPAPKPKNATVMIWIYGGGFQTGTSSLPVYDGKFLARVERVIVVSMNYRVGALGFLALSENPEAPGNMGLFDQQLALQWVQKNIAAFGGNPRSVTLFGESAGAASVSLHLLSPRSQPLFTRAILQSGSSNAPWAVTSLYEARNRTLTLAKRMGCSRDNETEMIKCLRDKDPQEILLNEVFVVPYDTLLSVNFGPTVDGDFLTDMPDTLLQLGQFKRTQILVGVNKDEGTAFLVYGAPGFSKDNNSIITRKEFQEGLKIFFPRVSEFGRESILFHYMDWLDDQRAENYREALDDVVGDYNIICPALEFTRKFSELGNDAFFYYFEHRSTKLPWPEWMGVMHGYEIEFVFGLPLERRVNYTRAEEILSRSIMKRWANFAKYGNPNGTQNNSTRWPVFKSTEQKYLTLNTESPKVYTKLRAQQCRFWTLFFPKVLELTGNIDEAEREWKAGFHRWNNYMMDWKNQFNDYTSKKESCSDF

Consider `C#CCN(CCCOc1ccc2c(c1)NC(=O)CC2)Cc1ccccc1`, for which the IC50 (commonly the concentration at which inhibition is half-maximal) is 26 µM on Acetylcholinesterase [1]; 9 µM in [2]; 30.3 µM in [3]; 7.3 µM in assay [4]; 29.5 µM on Cholinesterase; 23.5 µM at Acetylcholinesterase [6]. In addition, the Ratio IC50 in assay [5] was 1.3; in the assay filed under Rattus norvegicus, 1.2; in the assay filed under Homo sapiens, 0.8.
On to `O=C1CCc2ccc(OCCCCCCN3CCCC3)cc2N1`, for which the IC50 against Acetylcholinesterase [1] is 3.4 µM; in [2], 1.3 µM; in assay [3], 8.5 µM; in [4], 3.5 µM; against Cholinesterase it was 0.87 µM; at Acetylcholinesterase [6], 2.6 µM. Further, the figures for the Ratio IC50 (in assay [5]; in the assay listed under Rattus norvegicus; in the assay filed under Homo sapiens) were 0.33, 2.5 and 2.8, respectively.
Turning to `O=C1CCc2ccc(OCCCCCCN3CCCCC3)cc2N1`, the IC50 at Acetylcholinesterase [1] worked out at 6 µM; in assay [2] it was 9.4 µM; in assay [3], 27.2 µM; in assay [4] it was 31.7 µM; at Cholinesterase it was 14.1 µM; on Acetylcholinesterase [6] it was 17.8 µM. Further, the Ratio IC50 in assay [5] was 0.8; in the assay filed under Rattus norvegicus, 4.5; in the assay listed under Homo sapiens, 3.4.
Turning to `O=C1CCc2ccc(OCCCCN3CCN(c4ccccn4)CC3)cc2N1`, the IC50 was 21 µM at Acetylcholinesterase [1]; 6.9 µM in [2]; 40 µM in assay [3]; 10.1 µM in assay [4]; 8.4 µM at Cholinesterase; 13.8 µM against Acetylcholinesterase [6]. The values for the Ratio IC50 (in [5]; in the assay listed under Rattus norvegicus; in the assay filed under Homo sapiens) were 0.6, 1.9 and 1.5, respectively.
For the compound `O=C1CCc2ccc(OCCCCN3CCc4ccccc4C3)cc2N1`, the IC50 on Acetylcholinesterase [1] is 18.2 µM; in assay [2], 4.9 µM; in assay [3], 12.4 µM; in assay [4], 6.9 µM; at Cholinesterase it was 3.8 µM; against Acetylcholinesterase [6], 10.1 µM. Moreover, the values for the Ratio IC50 (in assay [5]; in the assay filed under Rattus norvegicus; in the assay filed under Homo sapiens) were 0.4, 0.7 and 1.4, respectively.
Take `CC(C)N1CCN(CCCOc2ccc3c(c2)NC(=O)CC3)CC1`: the IC50 came out at 14 µM on Acetylcholinesterase [1]; 9.4 µM in assay [2]; 10.2 µM in assay [3]; 26.1 µM in assay [4]; 20 µM against Cholinesterase; 6.2 µM on Acetylcholinesterase [6]. For the same compound, the Ratio IC50 was found to be 3.3 in [5], 0.7 in the assay filed under Rattus norvegicus and 2.8 in the assay listed under Homo sapiens.
`C#CCN(CCCCCCOc1ccc2c(c1)NC(=O)CC2)Cc1ccccc1`: the IC50 was 13 µM at Acetylcholinesterase [1]; 1 µM in assay [2]; 24.5 µM in [3]; 3.8 µM in assay [4]; 2.4 µM against Cholinesterase; 13.7 µM at Acetylcholinesterase [6]. The figures for the Ratio IC50 (in [5]; in the assay listed under Rattus norvegicus; in the assay listed under Homo sapiens) were 0.2, 1.9 and 3.8, respectively.
Consider `O=C1CCc2ccc(OCCCN3CCN(c4ccccn4)CC3)cc2N1`, for which the IC50 at Acetylcholinesterase [1] turned out to be 20 µM; in assay [2], 1.1 µM; in assay [3] it was 39 µM; in assay [4], 18 µM; on Cholinesterase, 14.4 µM; against Acetylcholinesterase [6], 9.6 µM. Also, the Ratio IC50 in [5] came to 1.5; in the assay filed under Rattus norvegicus, 2; in the assay filed under Homo sapiens, 17.1.
Turning to `O=C1CCc2ccc(OCCCCCCN3CCc4ccccc4C3)cc2N1`, the IC50 came out at 10.8 µM against Acetylcholinesterase [1]; 3.4 µM in assay [2]; 11.7 µM in [3]; 4.4 µM in assay [4]; 1.2 µM against Cholinesterase; 8.2 µM against Acetylcholinesterase [6]. In addition, the Ratio IC50 is 0.1 in assay [5], 1.1 in the assay listed under Rattus norvegicus and 1.3 in the assay listed under Homo sapiens.
`CC(C)N1CCN(CCCCCOc2ccc3c(c2)NC(=O)CC3)CC1`: the IC50 is 3.2 µM against Acetylcholinesterase [1]; 8.2 µM in [2]; 2.7 µM in assay [3]; 8.1 µM in assay [4]; 3.2 µM at Cholinesterase; 0.9 µM on Acetylcholinesterase [6]. Besides, the Ratio IC50 in [5] amounted to 3.5; in the assay listed under Rattus norvegicus it was 0.9; in the assay listed under Homo sapiens, 1.
Turning to `O=C1CCc2ccc(OCCCCN3CCCCC3)cc2N1`, the IC50 on Acetylcholinesterase [1] turned out to be 11.6 µM; in assay [2], 9.5 µM; in assay [3] it was 22.8 µM; in assay [4] it was 6.4 µM; against Cholinesterase, 15.7 µM; on Acetylcholinesterase [6] it was 11.8 µM. The results for the Ratio IC50 (in [5]; in the assay listed under Rattus norvegicus; in the assay filed under Homo sapiens) were 1.3, 2 and 0.7, respectively.
Turning to `CCN(CC)CCCCCCOc1ccc2c(c1)NC(=O)CC2`, the IC50 came out at 41.9 µM against Acetylcholinesterase [1]; 5.4 µM in [2]; 24.3 µM in assay [3]; 8.6 µM in assay [4]; 29.5 µM at Cholinesterase; 13.3 µM against Acetylcholinesterase [6]. Further, the figures for the Ratio IC50 (in assay [5]; in the assay filed under Rattus norvegicus; in the assay filed under Homo sapiens) were 2.2, 0.6 and 1.6, respectively.
On to `O=C1CCc2ccc(OCCCN3CCC(N4CCCC4)CC3)cc2N1`, for which the IC50 at Acetylcholinesterase [1] came to 16 µM; in assay [2], 9.6 µM; in assay [3], 21.5 µM; in assay [4], 19.2 µM; on Cholinesterase it was 39.6 µM; against Acetylcholinesterase [6] it was 5.8 µM. For the same compound, the Ratio IC50 in [5] is 6.9; in the assay filed under Rattus norvegicus, 1.3; in the assay filed under Homo sapiens it was 2.
In the case of `O=C1CCc2ccc(OCCCCCN3CCCCC3)cc2N1`, the IC50 at Acetylcholinesterase [1] came out at 8.4 µM; in assay [2], 8.4 µM; in assay [3], 31.4 µM; in assay [4], 17 µM; at Cholinesterase, 32.8 µM; on Acetylcholinesterase [6] it was 12.8 µM. Besides, the Ratio IC50 is 2.6 in assay [5], 3.8 in the assay listed under Rattus norvegicus and 2 in the assay listed under Homo sapiens.
As for `C#CCN(CCCCOc1ccc2c(c1)NC(=O)CC2)Cc1ccccc1`, the IC50 amounted to 23.3 µM against Acetylcholinesterase [1]; 9.3 µM in [2]; 32.1 µM in assay [3]; 9.1 µM in [4]; 19.1 µM against Cholinesterase; 21.4 µM against Acetylcholinesterase [6]. The Ratio IC50 came out at 0.9 in assay [5], 1.4 in the assay filed under Rattus norvegicus and 1 in the assay listed under Homo sapiens.
On to `O=C1CCc2ccc(OCCCCCCN3CCN(c4ccccn4)CC3)cc2N1`, for which the IC50 worked out at 34.1 µM against Acetylcholinesterase [1]; 5.6 µM in assay [2]; 48.2 µM in assay [3]; 11.3 µM in assay [4]; 4.1 µM against Cholinesterase; 19.1 µM on Acetylcholinesterase [6]. Further, the results for the Ratio IC50 (in assay [5]; in the assay filed under Rattus norvegicus; in the assay listed under Homo sapiens) were 0.2, 1.4 and 2, respectively.
`COc1cc2c(cc1OC)C(=O)C(CC1CCN(Cc3ccccc3)CC1)C2` (stereo not given) [DONEPEZIL]: the IC50 in assay [3] stood at 4.42 µM.

The values are drawn from ChEMBL document CHEMBL4033676, “Design, synthesis and biological evaluation of 3,4-dihydro-2(1H)-quinoline-O-alkylamine derivatives as new multipotent cholinesterase/monoamine oxidase inhibitors for the treatment of Alzheimer's disease” (Bioorg Med Chem, 2017).
